From ChEMBL document CHEMBL1149913, “De novo design of nonpeptidic compounds targeting the interactions between interferon-alpha and its cognate cell surface receptor” (J Med Chem, 2008)
The source made the active and inactive calls. No cut-off for these calls is given here.

Experiments:
[1] = biological target: T1, Interferon alpha/beta receptor 1 (Homo sapiens) (UniProt P17181); experiment: Activity at IFNAR in human Daudi cells assessed as induction of stat1 tyrosine phosphorylation at 100 umol after 5 to 30 mins; assay type: cell-based
T1 sequence (whole entry): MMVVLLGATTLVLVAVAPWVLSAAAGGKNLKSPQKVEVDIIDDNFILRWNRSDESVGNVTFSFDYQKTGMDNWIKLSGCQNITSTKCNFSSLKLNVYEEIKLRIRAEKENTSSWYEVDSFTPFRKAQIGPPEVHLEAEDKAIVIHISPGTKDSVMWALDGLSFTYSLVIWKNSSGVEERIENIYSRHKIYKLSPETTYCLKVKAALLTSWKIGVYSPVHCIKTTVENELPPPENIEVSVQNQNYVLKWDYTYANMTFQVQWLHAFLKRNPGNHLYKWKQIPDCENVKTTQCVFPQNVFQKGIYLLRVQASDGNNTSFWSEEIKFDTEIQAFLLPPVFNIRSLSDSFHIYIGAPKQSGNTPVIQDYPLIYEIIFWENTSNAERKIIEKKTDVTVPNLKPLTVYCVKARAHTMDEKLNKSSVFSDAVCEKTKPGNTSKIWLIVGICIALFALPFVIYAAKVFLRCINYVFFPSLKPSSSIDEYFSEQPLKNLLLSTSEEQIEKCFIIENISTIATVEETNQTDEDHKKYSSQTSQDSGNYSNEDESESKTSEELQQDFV

[2] = biological target: T1, Interferon alpha/beta receptor 1 (Homo sapiens); experiment: Antagonist activity at IFNAR in human Daudi cells assessed as inhibition of IFN-inducible Stat1 tyrosine phosphorylation by SDS-PAGE; assay type: functional, cell-based
Method in brief: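 Daudi cells were left untreated or exposed to IFN alfacon-1 (100 pg) for 15 min, with or without compound (dose–response 20–100 µM). Lysates were run on SDS-PAGE, transferred to nitrocellulose and immunoblotted for phospho-Stat1. Membranes were stripped and reprobed for total Stat1, or β-actin served as the loading control.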

[3] = biological target: T1, Interferon alpha/beta receptor 1 (Homo sapiens); experiment: Antagonist activity at IFNAR in human Daudi cells assessed as reduction of IFN-inducible Stat1:Stat3-pIRE complex formation at 100 umol by electrophoretic mobility shift assay; assay type: functional, cell-based
[4] = biological target: T1, Interferon alpha/beta receptor 1 (Homo sapiens); experiment: Antagonist activity at IFNAR in human Daudi cells assessed as reduction of IFN-inducible Stat1:Stat1-pIRE complex formation at 100 umol by electrophoretic mobility shift assay; assay type: functional, cell-based

Row | Activity [1] | Structure (SMILES) | further results
1 | inactive | CN(C)CCSc1nccc(-c2ccco2)n1 | –
2 | inactive | CC(C)OCCCNc1nc(OCCCN)cc(OC(C)C)n1 | –
3 | inactive | CC(C)OCCCNc1cc(OCCN(C)C)nc(Oc2ccc(CCN)cc2)n1 | –
4 | inactive | COCCNc1cc(OCCN(C)C)nc(OCCN)n1 | –
5 | inactive | COCCNc1nc(OCCCCNC(=N)N)cc(OCCN(C)C)n1 | –
6 | inactive | CC(C)OCCCNc1nc(OCCCCN)cc(OCCN(C)C)n1 | –
7 | inactive | COCCNc1nc(OCCCCN)cc(OCCN(C)C)n1 | –
8 | inactive | CC(C)Oc1cc(OCCN(C)C)nc(OCCN(C)C)n1 | –
9 | inactive | CN(C)CCSc1nccc(-c2cccs2)n1 | –
10 | inactive | CN(C)CCSc1ccc(-c2cc(-c3cccs3)nc(SCCN(C)C)n2)cc1 | Activity [2]: Dose-dependent effect; Activity [3]: Active; Activity [4]: Active
11 | inactive | COCCNc1cc(OCCN(C)C)nc(OCCNC(=N)N)n1 | –
12 | inactive | CN(C)CCSc1ccc(-c2cc(-c3ccco3)nc(SCCN(C)C)n2)cc1 | Activity [2]: Dose-dependent effect; Activity [3]: Active; Activity [4]: Active
13 | inactive | CCOc1cc(N(C)C)nc(NCCCOC(C)C)n1 | –
14 | inactive | CC(C)OCCCNc1nc(OCCN(C)C)cc(OC(C)C)n1 | –
15 | inactive | CCOc1cc(OCCCCN)nc(NCCCOC(C)C)n1 | –
16 | inactive | CC(C)OCCCNc1cc(OCCN(C)C)nc(OCCCN)n1 | –
17 | inactive | CCOc1cc(OCCCN)nc(NCCCOC(C)C)n1 | –
18 | inactive | CC(C)OCCCNc1nc(OCCN)cc(OCCN(C)C)n1 | –
19 | inactive | CC(C)OCCCNc1cc(OCCN(C)C)nc(OCCCNC(=N)N)n1 | –
20 | inactive | COCCNc1cc(OCCN(C)C)nc(OCCCNC(=N)N)n1 | –
21 | inactive | COCCNc1cc(OCCN(C)C)nc(OCCCN)n1 | –
22 | inactive | CCOc1cc(OCCN(C)C)nc(NCCCOC(C)C)n1 | –
23 | inactive | CCOc1cc(OCCN(C)C)nc(OCCN(C)C)n1 | –
24 | inactive | CC(C)OCCCNc1nc(OCCCCNC(=N)N)cc(OCCN(C)C)n1 | –
25 | inactive | COCCNc1cc(OC(C)C)nc(OC(C)C)n1 | –

Row | Structure (SMILES) | Activity [1] | further results
26 | COCCNc1cc(OCCN(C)C)nc(Oc2ccc(CCN)cc2)n1 | inactive | –
